Only some compounds are listed: those with a hit (about 3.5% of all), similar ones and a draw of the others.
MrgX1 antagonist: antagonists of human MrgX1 receptor, primary screen, HEK293 cells, Fluo-4 calcium flux. B-score at 10 µM. hit rate 1.3% among 310,000. AID 588676, 2011. BAM8-22 antagonism; stronger effect = lower value;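 active = calcium-response B-score plate-corrected more than 3 library SD below zero, starting fluorescence within 5 deviations, no agonist response on first addition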;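 note: peak minus trough fluorescence over baseline after final BAM8-22 challenge near maximal dose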
Target sequence (Q96LB2 whole entry, looked up): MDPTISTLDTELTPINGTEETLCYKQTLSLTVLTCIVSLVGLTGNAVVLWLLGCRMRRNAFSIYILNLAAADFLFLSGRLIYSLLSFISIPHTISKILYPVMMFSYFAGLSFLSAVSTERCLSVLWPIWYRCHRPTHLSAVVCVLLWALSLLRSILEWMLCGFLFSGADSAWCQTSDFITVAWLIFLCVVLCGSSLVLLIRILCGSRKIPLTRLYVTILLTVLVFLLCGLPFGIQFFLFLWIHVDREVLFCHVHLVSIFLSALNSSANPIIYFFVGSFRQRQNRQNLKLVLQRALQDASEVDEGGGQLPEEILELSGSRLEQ
MrgX1 ag: agonists of human MrgX1 receptor, primary screen, HEK293 cells, Fluo-4 calcium flux; Mas-related G-protein coupled receptor member X1 (Homo sapiens), Q96LB2; Fluo-4 calcium fluorescence, agonist mode; stronger effect = higher value; B-score at 10 µM; hit rate 0.44% among 310,000; AID 588627, 2011;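 active = calcium response B-score plate-corrected fluorescence ratio at least 3 library SD, with starting fluorescence B-score inside 5 SD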
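Material: MrgX1-expressing HEK293 cells; input: 15,000 cells per well; doses: test compound given as first of three sequential additions; schedule: overnight plating before 1 h dye loading; technique: Fluo-4 NW calcium-flux fluorescence, kinetic read; evaluation: baseline-normalised fluorescence change ratio, B-scored; control set: plate-wise positive and negative controls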
MrgX1 PAM: positive allosteric modulators of MrgX1, primary screen, HEK293 cells, Fluo-4 calcium flux; Mas-related G-protein coupled receptor member X1 (Homo sapiens), Q96LB2; FDSS; stronger effect = higher value; B-score at 10 µM; hit rate 0.63% among 310,000;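 active = plate-corrected calcium response at least 3 library SD above typical, normal starting fluorescence, not activating the receptor alone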;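 note: compound read alongside a low EC10 to EC30 dose of BAM8-22 agonist; peak minus trough fluorescence over baseline measured at the second addition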
RGS4 block: RGS4 inhibitors, primary screen, cell-based, HEK293 M3R inducible RGS4, calcium flux | Regulator of G-protein signaling 4 (Homo sapiens), P49798 | Fluo-4 calcium flux; stronger effect = higher value; triggered by carbachol at its EC20 | B-score at 10 µM | hit rate 0.45% among 310,000 | AID 463165, 2010;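 active = B-score, a plate-corrected calcium signal, over three deviations above library mean, with baseline fluorescence within five deviations of library mean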;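 note: RGS4 expression induced by doxycycline in cells with stable M3 receptor; B-score is computed from the integrated fluorescence ratio over baseline after carbachol; higher B-score means a larger calcium signal and so more RGS4 inhibition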
Target sequence (P49798 whole entry, looked up): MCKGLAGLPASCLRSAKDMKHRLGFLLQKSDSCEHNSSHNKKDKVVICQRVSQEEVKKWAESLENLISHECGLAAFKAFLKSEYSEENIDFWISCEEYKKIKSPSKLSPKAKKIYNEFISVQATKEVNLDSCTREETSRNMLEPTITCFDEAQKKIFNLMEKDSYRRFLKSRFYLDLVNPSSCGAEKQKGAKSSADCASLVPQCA
RGS4 act: RGS4 potentiators or activators, primary screen, cell-based, HEK293 M3R inducible RGS4, calcium flux. carbachol calcium flux Fluo4; stronger effect = lower value. B-score at 10 µM. hit rate 0.92% among 310,000;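 active = B-score of the integrated calcium signal more than 4 SD below the library mean, with starting fluorescence not abnormally high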;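 note: negative B-score means reduced calcium response which marks RGS4 activation or potentiation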
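System – HEK293 FlpIn-TREx cells, stable M3R, doxycycline-inducible RGS4 · Reagent – ECmax carbachol challenge · Times – compound preincubation 20 min at room temperature before agonist · Technique – Fluo4 fluorescence kinetic imaging of calcium · Measure – B score of integrated Fluo4 ratio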
MrgX1 ant reconf: MrgX1 receptor antagonists, duplicate retest, confirmation, HEK293 cells, Fluo-4 calcium flux. remaining BAM8-22 calcium response % of control (stronger effect = lower value), % at 10 µM. shares compounds with MrgX1 antagonist. BAM8-22 calcium flux; stronger effect = lower value. hit rate 19% among 2,300;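 active = remaining agonist calcium response no higher than 100% minus 3 SD of agonist-only control wells, with starting fluorescence near control levels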;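 note: agonist BAM8-22 given at a near maximal EC90 to ECmax level; peak minus minimum fluorescence divided by baseline after agonist addition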
HEK293 Ca flux: nonspecific calcium signal in parental HEK293, confirmation, counter-screen for MrgX1 antagonist project, parental HEK293 cells, Fluo-4 calcium flux. fluorescence ratio F(max-min)/F0 at 10 µM. hit rate 2% among 4,000. shares compounds with MrgX1 antagonist. Fluo-4 calcium fluorescence, FDSS;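 active = duplicate-averaged calcium fluorescence ratio at least three times the standard deviation of buffer wells, a nonspecific response in parental cells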
HEK293 Ca counter: calcium response in parental HEK293 cells, primary screen, counter-screen for MrgX1 allosteric activator project, cell-based, Fluo-4 calcium flux, duplicate; hit rate 0.4% among 4,000; Fluo-4 fluorescence ratio; stronger effect = higher value; fluorescence ratio F(max-min)/F0 at 10 µM; shares compounds with MrgX1 antagonist;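 active = calcium fluorescence ratio, averaged over duplicates, at least 3 SD of the buffer-well ratio, meaning a nonspecific response in receptor-free cells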;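 note: untransfected parental HEK293 lacking MrgX1 used as counterscreen for MrgX1 allosteric activators; fluorescence change taken during the second addition on a kinetic imager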
HEK293 Ca cntr2: calcium response in parental HEK293 cells, primary screen, counter-screen for MrgX1 agonist project, cell-based, Fluo-4 calcium flux, duplicate, agonist mode; shares compounds with MrgX1 antagonist; Fluo-4 calcium fluorescence (FDSS); stronger effect = higher value; fluorescence ratio F(max-min)/F0 at 10 µM; hit rate 8.7% among 4,000; AID 624115, 2012;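 active = calcium fluorescence ratio at least three times the spread of buffer wells, meaning a non-specific response in parental cells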
* = called active by the depositor; i = inactive; / = no result given.

SMILES	MrgX1 antagonist	MrgX1 ag	MrgX1 PAM	RGS4 block	RGS4 act	MrgX1 ant reconf	HEK293 Ca flux	HEK293 Ca counter	HEK293 Ca cntr2
COc1ccc(NC(=O)CCN2C(=O)c3ccncc3C2=O)cc1OC	i	i	i	i	i	/	/	/	/
Cc1ccc(NC(=O)c2ccccc2N2C(=O)C3C4C=CC(C5CC45)C3C2=O)cc1C (stereo unspecified)	i	i	i	i	i	/	/	/	/
COc1ccc(OC)c(N2C(=O)CC(Cc3ccc(Cl)cc3)C2=O)c1 (stereo unspecified)	-4.5*	i	i	i	i	i	i	i	i
COCC(=O)n1nc(-c2ccc(Cl)cc2)nc1NCc1ccc(F)cc1	-4.9*	i	i	i	i	81%*	i	i	i
Cc1ccc(-c2ccc(SCC(=O)Nc3cc(C)on3)nn2)cc1	i	i	i	i	i	/	/	/	/
[O-]/C(=C(\C(=S)Nc1cccc2ccccc12)[n+]1ccccc1)c1ccc2c(c1)OCCO2	i	i	i	i	i	/	/	/	/
Cc1ccc(CNC(=O)NC2CCCCC2)cc1	-5.1*	i	i	i	i	i	i	i	i
COC(=NC(C)C)NC(C)C	i	i	i	i	i	/	/	/	/
N#CC(C(=O)c1ccco1)c1ccccn1 (stereo unspecified)	i	i	i	i	i	/	/	/	/
CCN(c1ccccc1)S(=O)(=O)c1ccc2c(c1)N(C(C)=O)CCO2	i	i	i	i	i	/	/	/	/
COc1ccccc1C(=O)NC(=S)NNC(=O)c1sc2ccccc2c1Cl	-12*	i	i	i	-9.1*	i	i	i	i
COc1ccc(Cl)cc1NS(=O)(=O)N1CCOCC1	-6.2*	i	i	i	i	i	i	i	i
O=C(Cn1cnc2cc([N+](=O)[O-])ccc2c1=O)NC(c1ccccc1)c1ccccc1	i	i	i	i	i	/	/	/	/
COc1ccc(NS(=O)(=O)c2cccc(C(=O)NNC(=O)CNC(=O)c3cccc(C)c3)c2)cc1	i	i	i	i	i	/	/	/	/
Cc1onc(-c2ccccc2)c1C(=O)NCc1ccc2c(c1)OCO2	i	i	i	i	i	/	/	/	/
O=C(c1ccccc1F)N(NC(=O)C(O)(c1ccccc1)c1ccccc1)c1ccccc1	i	i	i	i	i	/	/	/	/
C/C(=N/NC(=O)c1cc(-c2ccc(Cl)s2)[nH]n1)c1ccco1	i	i	i	i	i	/	/	/	/
CCc1ccccc1S(=O)(=O)c1c(C)cc(C)nc1Cl	-5*	i	i	i	i	i	i	i	i
CCc1cccc2cc3c(N)c(C(=O)Nc4ccc(S(=O)(=O)N5CCCC5)cc4)sc3nc12	-9.7*	i	i	i	i	i	0.41*	i	i
O=C1Nc2cc(C(=O)N3CCOCC3)ccc2S/C1=C\c1ccccc1	i	i	i	i	i	/	/	/	/
Cc1ccc(S(=O)(=O)/N=c2\scc(C)n2C)cc1	-5.5*	i	i	i	i	i	i	i	i
